Results as given in ChEMBL document CHEMBL1152954, “Discovery, characterization and comparison of inhibitors of Bacillus anthracis and Staphylococcus aureus replicative DNA helicases” (Bioorg Med Chem, 2009).
Values after ≈ are worked out from the molar mass of the structure shown. Active and inactive are the calls of the source. The rule behind the calls is not given here.

What was measured:
Bacillus anthracis [1] = experiment: Antibacterial activity against permeabilized polA-deficient Bacillus anthracis Sterne assessed as inhibition of DNA replication by cell based assay; assay type: functional, organism-based
Procedure, shortened: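 ATP-dependent DNA replication measured in permeabilized ΔpolA B. anthracis Sterne cells by a modified Brown et al. method, testing whether compounds block an intact replisome.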

Bacillus anthracis [2] = experiment: Antibacterial activity against Bacillus anthracis Sterne by broth microdilution method; assay type: functional
Staphylococcus aureus [3] = experiment: Antibacterial activity against Staphylococcus aureus Smith by broth microdilution method; assay type: functional
DnaC helicase = biological target: T1, DnaC helicase (Staphylococcus aureus, UniProt Q9AQH7); experiment: Inhibition of Staphylococcus aureus Smith DNA helicase DnaC assessed as strand unwinding after 30 mins by FRET assay
T1 sequence (Q9AQH7 whole entry): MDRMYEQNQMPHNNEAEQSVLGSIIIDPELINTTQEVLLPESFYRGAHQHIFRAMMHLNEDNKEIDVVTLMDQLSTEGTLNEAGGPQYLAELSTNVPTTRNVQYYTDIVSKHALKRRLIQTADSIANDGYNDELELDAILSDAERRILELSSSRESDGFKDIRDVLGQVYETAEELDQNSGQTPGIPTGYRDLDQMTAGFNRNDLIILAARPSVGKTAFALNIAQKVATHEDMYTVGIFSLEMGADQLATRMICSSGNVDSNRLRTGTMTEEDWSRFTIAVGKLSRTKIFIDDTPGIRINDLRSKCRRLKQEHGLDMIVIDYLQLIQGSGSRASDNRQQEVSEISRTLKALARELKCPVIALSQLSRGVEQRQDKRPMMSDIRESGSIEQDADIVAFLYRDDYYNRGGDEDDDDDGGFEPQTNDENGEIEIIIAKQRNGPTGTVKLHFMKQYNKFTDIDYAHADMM

HeLa = experiment: Cytotoxicity against human HeLa cells by MTT assay; assay type: cell-based
Bacillus subtilis [4] = experiment: Inhibition of Bacillus subtilis class C DNA polymerase 3
Procedure, shortened: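 B. subtilis Pol IIIC polymerase assay in 96-well format on DNase-activated chromosomal DNA substrate, which needs no helicase function.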

[5] = test system: Geobacillus stearothermophilus; experiment: Antibacterial activity against Bacillus stearothermophilus ATCC 12980 by broth microdilution method; assay type: functional
Bacillus subtilis [6] = experiment: Antibacterial activity against Bacillus subtilis BD54 by broth microdilution method; assay type: functional
Staphylococcus aureus [7] = experiment: Antibacterial activity against Staphylococcus aureus ATCC 25923 by broth microdilution method; assay type: functional
Enterococcus faecalis [8] = experiment: Antibacterial activity against Enterococcus faecalis ATCC 29212 by broth microdilution method; assay type: functional
Enterococcus faecalis [9] = experiment: Antibacterial activity against vancomycin-resistant Enterococcus faecalis ATCC 51575 by broth microdilution method; assay type: functional
Priestia megaterium = experiment: Antibacterial activity against Bacillus megaterium ATCC 12872 by broth microdilution method; assay type: functional
Bacillus licheniformis = experiment: Antibacterial activity against Bacillus licheniformis ATCC 14580 by broth microdilution method; assay type: functional; conditions: DSM 13=ATCC 14580
Bacillus thuringiensis = experiment: Antibacterial activity against Bacillus thuringiensis ATCC 10792 by broth microdilution method; assay type: functional
Bacillus cereus = experiment: Antibacterial activity against Bacillus cereus ATCC 4342 by broth microdilution method; assay type: functional
[10] = Selectivity ratio of IC50 for Staphylococcus aureus Smith DNA helicase DnaC to IC50 for Bacillus anthracis DNA helicase DnaB
Bacillus subtilis [11] = experiment: Inhibition of Bacillus subtilis DNA gyrase up to 50 uM by gel mobility assay
Procedure, shortened: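 B. subtilis DNA gyrase activity measured by a published gel mobility assay; compounds tested up to 50 μM.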

Staphylococcus aureus [12] = experiment: Antibacterial activity against methicillin-resistant Staphylococcus aureus isolate 1094 by broth microdilution method; assay type: functional
Escherichia coli [13] = experiment: Antibacterial activity against Escherichia coli 700 expressing […] gene by broth microdilution method; assay type: functional
Escherichia coli [14] = experiment: Antibacterial activity against TolC deficient Escherichia coli 701 by broth microdilution method; assay type: functional

Which IC50 (Bacillus anthracis [1]) does the source give for `COc1cc(/C=C2\SC(=S)N(c3ccc(Cl)cc3)C2=O)cc(OC)c1O` here?
Its IC50 is 73 µM.

And the MIC (Bacillus anthracis [2])?
Its MIC is greater than 100 µM.

What about the MIC (Staphylococcus aureus [3]) of the same compound?
The MIC was greater than 100 µM.

And the IC50 (DnaC helicase)?
Its IC50 is 2 µM.

What about the CC50 (HeLa) of the same compound?
The CC50 was greater than 100 µM.

Which results are given for `Cc1ccc(C)n1-c1ccc(C(=O)O)c(O)c1`?
IC50 (Bacillus anthracis [1]): > 100 µM; MIC (Bacillus anthracis [2]): 50 µM (≈ 11.6 µg/mL); MIC (Staphylococcus aureus [3]): 50 µM (≈ 11.6 µg/mL); CC50 (HeLa): > 100 µM

Which IC50 (Bacillus anthracis [1]) does the source give for `COc1cc(C(=O)Nc2nc3ccc(S(=O)(=O)N4CCOCC4)cc3s2)cc(OC)c1OC` here?
Its IC50 is greater than 100 µM.

And the MIC (Bacillus anthracis [2])?
The MIC was greater than 100 µM.

And the MIC (Staphylococcus aureus [3])?
Its MIC is greater than 100 µM.

What about the IC50 (DnaC helicase) of the same compound?
Its IC50 is 15 µM.

And the CC50 (HeLa)?
The CC50 was 70 µM.

And the inhibition (Bacillus subtilis [4])?
The inhibition was “inactive”.

With `Cc1c(CCC(=O)O)c(=O)oc2c(C)c(OCc3cccc4ccccc34)ccc12` as the compound, how does the IC50 (Bacillus anthracis [1]) read?
The IC50 was 107 µM.

What about the MIC (Bacillus anthracis [2]) of the same compound?
Its MIC is 6 µM (≈ 2.41 µg/mL).

And the MIC (Staphylococcus aureus [3])?
Its MIC is greater than 100 µM.

And the IC50 (DnaC helicase)?
The IC50 was 65 µM.

And the MIC [5]?
Its MIC is 5 µg/mL (≈ 12.4 µM).

What about the MIC (Bacillus subtilis [6]) of the same compound?
Its MIC is 15.1 µg/mL (≈ 37.5 µM).

And the MIC (Staphylococcus aureus [7])?
Its MIC is 2.5 µg/mL (≈ 6.21 µM).

And the MIC (Enterococcus faecalis [8])?
Its MIC is greater than 40 µg/mL.

What about the MIC (Enterococcus faecalis [9]) of the same compound?
The MIC was greater than 40 µg/mL.

And the MIC (Priestia megaterium)?
The MIC was greater than 40 µg/mL.

And the MIC (Bacillus licheniformis)?
Its MIC is 2.5 µg/mL (≈ 6.21 µM).

And the MIC (Bacillus thuringiensis)?
The MIC was 2.5 µg/mL (≈ 6.21 µM).

And the MIC (Bacillus cereus)?
The MIC was 2.5 µg/mL (≈ 6.21 µM).

What about the CC50 (HeLa) of the same compound?
The CC50 was 6 µM.

What about the Ratio IC50 [10] of the same compound?
The Ratio IC50 was 2.

What about the inhibition (Bacillus subtilis [11]) of the same compound?
Its inhibition is “inactive”.

What about the MIC (Staphylococcus aureus [12]) of the same compound?
Its MIC is 5 µg/mL (≈ 12.4 µM).

And the MIC (Escherichia coli [13])?
Its MIC is greater than 40 µg/mL.

What about the MIC (Escherichia coli [14]) of the same compound?
The MIC was greater than 40 µg/mL.

For `CCC1(C)Cc2ccccc2-c2[nH]c3nnc(S)n3c(=O)c21` (configuration not stated), which IC50 (Bacillus anthracis [1]) is on record?
The IC50 was 27 µM.

What about the MIC (Bacillus anthracis [2]) of the same compound?
The MIC was 30 µM (≈ 9.37 µg/mL).

What about the MIC (Staphylococcus aureus [3]) of the same compound?
Its MIC is greater than 100 µM.

What about the IC50 (DnaC helicase) of the same compound?
The IC50 was greater than 100 µM.

What about the CC50 (HeLa) of the same compound?
Its CC50 is 80 µM.

Which IC50 (Bacillus anthracis [1]) does the source give for `Oc1ccc(O)c(-c2ccc(-c3nnc(S)o3)o2)c1` here?
The IC50 was greater than 100 µM.

And the MIC (Bacillus anthracis [2])?
The MIC was 25 µM (≈ 6.91 µg/mL).

What about the MIC (Staphylococcus aureus [3]) of the same compound?
The MIC was greater than 100 µM.

What about the IC50 (DnaC helicase) of the same compound?
Its IC50 is greater than 100 µM.

And the CC50 (HeLa)?
The CC50 was 66 µM.

For `Cn1c(SCc2cc(=O)oc3cc(O)c(O)cc23)nc2ccccc21`, which IC50 (Bacillus anthracis [1]) is on record?
The IC50 was 100 µM.

And the MIC (Bacillus anthracis [2])?
Its MIC is 55 µM (≈ 19.5 µg/mL).

What about the MIC (Staphylococcus aureus [3]) of the same compound?
Its MIC is 23 µM (≈ 8.15 µg/mL).

What about the IC50 (DnaC helicase) of the same compound?
Its IC50 is 15 µM.

And the CC50 (HeLa)?
The CC50 was 35 µM.

And the Ratio IC50 [10]?
Its Ratio IC50 is 2.

For `Cc1noc(NS(=O)(=O)c2ccc(NC(=O)CSc3nnc(-c4ccccc4)c(-c4ccccc4)n3)cc2)c1C`, which IC50 (Bacillus anthracis [1]) is on record?
The IC50 was 61 µM.

And the MIC (Bacillus anthracis [2])?
Its MIC is 50 µM (≈ 28.6 µg/mL).

What about the MIC (Staphylococcus aureus [3]) of the same compound?
Its MIC is 75 µM (≈ 43 µg/mL).

What about the IC50 (DnaC helicase) of the same compound?
Its IC50 is 47 µM.

And the MIC [5]?
Its MIC is 57.3 µg/mL (≈ 100 µM).

And the MIC (Bacillus subtilis [6])?
Its MIC is greater than 60 µg/mL.

And the MIC (Staphylococcus aureus [7])?
Its MIC is 43 µg/mL (≈ 75.1 µM).

What about the MIC (Enterococcus faecalis [8]) of the same compound?
The MIC was greater than 60 µg/mL.

And the MIC (Enterococcus faecalis [9])?
The MIC was greater than 60 µg/mL.

And the MIC (Priestia megaterium)?
Its MIC is 57.3 µg/mL (≈ 100 µM).

And the MIC (Bacillus licheniformis)?
Its MIC is 57.3 µg/mL (≈ 100 µM).

What about the MIC (Bacillus thuringiensis) of the same compound?
The MIC was 57.3 µg/mL (≈ 100 µM).

And the MIC (Bacillus cereus)?
The MIC was 57.3 µg/mL (≈ 100 µM).

And the CC50 (HeLa)?
The CC50 was 68 µM.

What about the inhibition (Bacillus subtilis [11]) of the same compound?
The inhibition was “inactive”.

And the MIC (Staphylococcus aureus [12])?
Its MIC is 57.3 µg/mL (≈ 100 µM).

What about the MIC (Escherichia coli [13]) of the same compound?
Its MIC is greater than 60 µg/mL.

What about the MIC (Escherichia coli [14]) of the same compound?
The MIC was 28.7 µg/mL (≈ 50.1 µM).

With `Cc1ccc(C)n1-c1ccc(SCC(=O)O)cc1` as the compound, how does the MIC (Bacillus anthracis [2]) read?
The MIC was greater than 100 µM.

And the MIC (Staphylococcus aureus [3])?
Its MIC is greater than 100 µM.

And the IC50 (DnaC helicase)?
The IC50 was 4 µM.

And the CC50 (HeLa)?
The CC50 was greater than 100 µM.
